Laboratory results published in ChEMBL document CHEMBL1772965, “Analogues and derivatives of oncrasin-1, a novel inhibitor of the C-terminal domain of RNA polymerase II and their antitumor activities” (J Med Chem, 2011).
Active and inactive are the calls of the source. The calls are words filed in the database; no cut-off is given here.

Columns and labels:
[1] = Cytotoxicity against mutant K-ras-transformed human T29Kt1 cells assessed as cell viability after 3 days by sulforhodamine B assay; type: functional, cell-based; details: T29Kt1, 72 h
In short: (§1)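 Monolayer cultures were grown in RPMI-1640 or DMEM with 10% heat-inactivated fetal calf serum and penicillin/streptomycin, at 37°C and 5% CO2. Cells were exposed for 3 days to compound from 10−4.5 M (31.6 μM) down to 10−8 M (10 nM), with 1% DMSO as the control. Viability was read by sulforhodamine B. IC50 was the dose halving surviving cells versus control, run in quadruplicate and repeated at least three times.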

[2] = Cytotoxicity against human T29 cells assessed as cell viability after 3 days by sulforhodamine B assay; type: cell-based; details: T29, 72 h; in short: as §1
NCI-H460 [3] = experiment: Cytotoxicity against human H460 cells assessed as cell viability after 3 days by sulforhodamine B assay; type: functional, cell-based; details: NCI-H460, 72 h; in short: as §1
[4] = Stability of compound at pH 4; type: physicochemical; details: buffer
[5] = Stability of compound at pH 6; type: physicochemical; details: buffer
[6] = Stability of compound at pH 7.4; type: physicochemical; details: buffer
[7] = Stability of compound at pH 9; type: physicochemical; details: buffer
[8] = Stability of compound at pH 2; type: physicochemical; details: buffer
NCI-H157 [9] = experiment: Antitumor activity against human NCI-H157 cells assessed as cell viability after 3 days by sulforhodamine B assay; type: functional, cell-based; details: NCI-H157, 72 h; in short: as §1
NCI-H460 [10] = experiment: Antitumor activity against human H460 cells assessed as cell viability after 3 days by sulforhodamine B assay; type: functional, cell-based; details: for IC50: NCI-H460, 72 h; in short: as §1
NCI-H1299 = experiment: (§2) Antitumor activity against human H1299 cells assessed as cell viability after 3 days by sulforhodamine B assay; type: functional, cell-based; in short: as §1
NCI-H322 [11] = experiment: (§3) Antitumor activity against human NCI-H322 cells assessed as cell viability after 3 days by sulforhodamine B assay; type: functional, cell-based; in short: as §1
NCI-H157 [12] = experiment: Inhibition of RNA pol2 CTD phosphorylation in human NCI-H157 cells at 1 uM after 12 hrs by Western blot analysis; type: cell-based
In short: (§4)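 Cells were treated with 1 μM compound for 12 h and then analysed by Western blot. Phospho-CTD was detected with the H5 antibody (diluted 1:1000), and β-actin (1:1000) served as the loading reference.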

H460 = experiment: Inhibition of RNA pol2 CTD phosphorylation in human H460 cells at 1 uM after 12 hrs by Western blot analysis; type: cell-based; in short: as §4
H1299 = experiment: Inhibition of RNA pol2 CTD phosphorylation in human H1299 cells at 1 uM after 12 hrs by Western blot analysis; type: cell-based; in short: as §4
NCI-H322 [13] = experiment: Inhibition of RNA pol2 CTD phosphorylation in human NCI-H322 cells at 1 uM after 12 hrs by Western blot analysis; type: cell-based; in short: as §4
[14] = as §2; type: functional, cell-based; details: NCI-H1299, 72 h; in short: as §1
[15] = as §3; type: functional, cell-based; details: NCI-H322, 72 h; in short: as §1

Row | Structure (SMILES) | IC50 [1] [nM] | IC50 [2] [nM] | IC50 (NCI-H460 [3]) [nM] | Stability [4] | Stability [5] | Stability [6] | Stability [7] | Stability [8] | IC50 (NCI-H157 [9]) [nM] | Activity (NCI-H460 [10]) | IC50 (NCI-H460 [10]) [nM] | Activity (NCI-H1299) | Activity (NCI-H322 [11]) | inhibition (NCI-H157 [12]) | inhibition (H460) | inhibition (H1299) | inhibition (NCI-H322 [13]) | IC50 [14] [nM] | IC50 [15] [nM]
1 | OCc1cn(Cc2ccc(Cl)cc2)c2cc(F)ccc12 | 1000 | > 31600 | 450 | Stable | Stable | Stable | Stable | Unstable |  |  |  |  |  |  |  |  |  |  | 
2 | OCc1cn(Cc2ccccc2Cl)c2ccccc12 | 2510 | > 31600 | 100 | Stable | Stable | Stable | Stable | Unstable |  |  |  |  |  |  |  |  |  |  | 
3 | OCc1cn(Cc2ccc(Cl)cc2)c2ccccc12 | 79 | > 31600 | 16 | Stable | Stable | Stable | Stable | Unstable | ≤ 200 | Dose-dependent effect | ≤ 200 | Dose-dependent effect | Dose-dependent effect | Dose-dependent effect | Active | inactive | inactive |  | 
4 | OCc1cn(Cc2cccc(Cl)c2)c2ccccc12 | 160 | > 31600 | 19 | Stable | Stable | Stable | Stable | Unstable | ≤ 200 | Dose-dependent effect | ≤ 200 | Dose-dependent effect | Dose-dependent effect | Dose-dependent effect | Active | inactive | inactive |  | 
5 | OCc1cn(Cc2ccc(F)cc2)c2ccccc12 | 30 | 17000 | 118 | Stable | Stable | Stable | Stable | Unstable |  |  |  |  |  |  |  |  |  |  | 
6 | OCc1cn(Cc2cccc(C(F)(F)F)c2)c2ccccc12 | 560 | > 31600 | 39 | Stable | Stable | Stable | Stable | Unstable |  |  |  |  |  |  |  |  |  |  | 
7 | Cc1ccc(Cn2cc(CO)c3ccccc32)cc1 | 150 | > 31600 | 31 | Stable | Stable | Stable | Stable | Unstable |  |  |  |  |  |  |  |  |  |  | 
8 | COc1ccc2c(c1)c(CO)cn2Cc1ccc(Cl)cc1 | 12500 | > 31600 | 1510 | Stable | Stable | Stable | Stable | Unstable |  |  |  |  |  |  |  |  |  |  | 
9 | OCc1cn(Cc2ccc(Cl)cc2Cl)c2ccccc12 | 1580 | > 31600 | 79 | Stable | Stable | Stable | Stable | Unstable |  |  |  |  |  |  |  |  |  |  | 
10 | Cc1cccc(Cn2cc(CO)c3ccccc32)c1 | 1000 | > 31600 | 31 | Stable | Stable | Stable | Stable | Unstable |  |  |  |  |  |  |  |  |  |  | 
11 | OCc1cn(Cc2ccc(Br)c(Br)c2)c2ccccc12 | 100 | > 31600 | 50 | Stable | Stable | Stable | Stable | Unstable |  |  |  |  |  |  |  |  |  |  | 
12 | OCc1cn(Cc2ccccc2)c2ccccc12 | 30 | 14500 | 112 | Stable | Stable | Stable | Stable | Unstable |  |  |  |  |  |  |  |  |  |  | 
13 | OCc1cn(Cc2ccc(Br)cc2)c2ccccc12 | 390 | > 31600 | 31 | Stable | Stable | Stable | Stable | Unstable |  |  |  |  |  |  |  |  |  |  | 
14 | OCc1cn(Cc2cccc(I)c2)c2ccccc12 | 20 | > 31600 | 100 | Stable | Stable | Stable | Stable | Unstable |  |  |  |  |  |  |  |  |  |  | 
15 | O=[N+]([O-])c1cccc(Cn2cc(CO)c3ccccc32)c1 | 390 | > 31600 | 39 | Stable | Stable | Stable | Stable | Unstable |  |  |  |  |  |  |  |  |  |  | 
16 | OCc1cn(Cc2ccc(Cl)cc2)c2ccc(F)cc12 | 80 | 8120 | 30 | Stable | Stable | Stable | Stable | Unstable |  |  |  |  |  |  |  |  |  |  | 
17 | COc1ccc(Cn2cc(CO)c3ccccc32)cc1 | 63 | > 31600 | 79 | Stable | Stable | Stable | Stable | Unstable |  |  |  |  |  |  |  |  |  |  | 
18 | Cc1ccc(Cn2cc(CO)c3cc(F)ccc32)cc1 | 30 | 11700 | 10 | Stable | Stable | Stable | Stable | Unstable |  |  |  |  |  |  |  |  |  |  | 
19 | OCc1cn(Cc2ccc(Cl)cc2)c2ccc(Cl)cc12 | 13000 | > 31600 | 5750 | Stable | Stable | Stable | Stable | Unstable |  |  |  |  |  |  |  |  |  |  | 
20 | O=[N+]([O-])c1ccc(Cn2cc(CO)c3ccccc32)cc1 | 150 | > 31600 | 79 | Stable | Stable | Stable | Stable | Unstable |  |  |  |  |  |  |  |  |  |  | 
21 | OCc1cn(Cc2cccc(F)c2)c2ccc(Cl)cc12 | 160 | 10000 | 70 | Stable | Stable | Stable | Stable | Unstable | ≤ 200 |  | ≤ 200 |  |  | Active | Active | inactive | inactive | ≥ 13000 | ≥ 13000
22 | OCc1cn(Cc2ccc(C(F)(F)F)cc2)c2ccccc12 | 1250 | > 31600 | 1250 | Stable | Stable | Stable | Stable | Unstable |  |  |  |  |  |  |  |  |  |  | 
23 | OCc1cn(Cc2cccc(F)c2)c2ccccc12 | 20 | > 31600 | 40 | Stable | Stable | Stable | Stable | Unstable |  |  |  |  |  |  |  |  |  |  | 
24 | OCc1cn(Cc2ccc(Cl)c(Cl)c2)c2ccccc12 | 310 | > 31600 | 31 | Stable | Stable | Stable | Stable | Unstable |  |  |  |  |  |  |  |  |  |  | 
25 | OCc1cn(Cc2cccc(Br)c2)c2ccccc12 | 32 | > 31600 | 28 | Stable | Stable | Stable | Stable | Unstable |  |  |  |  |  |  |  |  |  |  | 
